For orientation: pA2 means a measure of antagonist potency on a negative log scale. Read a high pA2 as a more potent antagonist. For orientation: IC50 means the concentration that inhibits the measured activity by half.

The text below walks through data of ChEMBL document CHEMBL1134405 (J Med Chem, 2001).

A short description of experiment [1]: A dose-response plot was obtained by determining the response when the concentration of glucagon was varied while the concentration was kept same.
The target in another experiment is Glucagon receptor (Rattus norvegicus, UniProt P30082). In words: IC50 value was expressed as inhibition of [125]glucagon specific binding. The essentials:
(§1)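 Incubation 10 min at 30 °C, then ice cooling and filtration on 0.45 μm cellulose acetate, gamma counting. Nonspecific binding taken with 1024 nM unlabeled peptide and subtracted. Read as % inhibition of specific binding. Triplicates, repeated twice.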

Experiment [2] deals with T1, Adenylate cyclase (Rattus norvegicus) (UniProt D4A3N4+P26770+Q04400+P26769+Q03343+P40146+Q8CFM9+P21932). In words: Maximum stimulation of adenylate cyclase. The experiment is classed as protein assay.
The target in experiment [3] is Glucagon receptor (Rattus norvegicus) (UniProt P30082). Kind of experiment: Relative binding by measuring competition for glucagon receptor between [125]glucagon and the compound. In outline:
as §1

Experiment [4] concerns the target T1, Adenylate cyclase (Rattus norvegicus). Kind of experiment: Adenylate cyclase stimulation; Inactive up to 100 uM. The experiment is classed as protein assay.
The target in experiment [5] is Glucagon receptor (Rattus norvegicus) (UniProt P30082). Kind of experiment: Compound was evaluated for its ability to displace radiolabeled glucagon (inactive up to 100 uM). The essentials:
as §1

Active and inactive are the calls of the source. The calls are words filed in the database; no cut-off is given here. Peptide text beside a SMILES is read from it.

Chain of Glucagon receptor (Rattus norvegicus) (P30082 whole entry): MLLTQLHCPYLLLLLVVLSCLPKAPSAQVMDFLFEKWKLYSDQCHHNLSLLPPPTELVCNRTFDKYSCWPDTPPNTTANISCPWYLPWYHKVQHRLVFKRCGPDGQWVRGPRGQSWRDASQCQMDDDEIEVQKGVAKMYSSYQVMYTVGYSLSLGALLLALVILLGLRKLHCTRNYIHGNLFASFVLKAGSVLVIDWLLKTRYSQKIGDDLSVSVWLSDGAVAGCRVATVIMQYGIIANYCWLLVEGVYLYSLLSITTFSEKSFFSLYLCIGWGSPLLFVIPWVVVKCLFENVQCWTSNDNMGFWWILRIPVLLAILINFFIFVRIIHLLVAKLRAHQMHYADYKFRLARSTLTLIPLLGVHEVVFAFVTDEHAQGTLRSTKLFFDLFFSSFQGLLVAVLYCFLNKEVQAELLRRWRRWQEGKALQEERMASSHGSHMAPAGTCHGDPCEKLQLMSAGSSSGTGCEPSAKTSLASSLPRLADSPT
Chain of Glucagon receptor (P30082 whole entry): as above

Turning to `CSCC[C@H](NC(=O)[C@H](CC(C)C)NC(=O)[C@H](Cc1c[nH]c2ccccc12)NC(=O)[C@H](CCC(N)=O)NC(=O)[C@@H](NC(=O)[C@H](Cc1ccccc1)NC(=O)[C@H](CC(=O)O)NC(=O)[C@H](CCC(N)=O)NC(=O)[C@H](C)NC(=O)[C@H](CCCN=C(N)N)NC(=O)[C@H](CCCN=C(N)N)NC(=O)[C@H](CO)NC(=O)[C@H](CC(=O)O)NC(=O)[C@H](CC(C)C)NC(=O)[C@H](Cc1ccc(O)cc1)NC(=O)[C@H](CCCCN)NC(=O)[C@H](CO)NC(=O)[C@H](Cc1ccc(O)cc1)NC(=O)CCCc1ccccc1)C(C)C)C(=O)N[C@@H](CC(N)=O)C(=O)N[C@H](C(N)=O)[C@@H](C)O` (HELM PEPTIDE1{[O=C(CCCc1ccccc1)[*:2]].Y.S.K.Y.L.D.S.R.R.A.Q.D.F.V.Q.W.L.M.N.T.[am]}$$$$V2.0), in experiment [1], the pA2 is reported as 7.38.
`CSCC[C@H](NC(=O)[C@H](CC(C)C)NC(=O)[C@H](Cc1c[nH]c2ccccc12)NC(=O)[C@H](CCC(N)=O)NC(=O)[C@@H](NC(=O)[C@H](Cc1ccccc1)NC(=O)[C@H](CC(=O)O)NC(=O)[C@H](CCC(N)=O)NC(=O)[C@H](C)NC(=O)[C@H](CCCN=C(N)N)NC(=O)[C@H](CCCN=C(N)N)NC(=O)[C@H](CO)NC(=O)[C@H](CC(=O)O)NC(=O)[C@H](CC(C)C)NC(=O)[C@H](Cc1ccc(O)cc1)NC(=O)[C@H](CCCCN)NC(=O)[C@H](CO)NC(=O)[C@H](Cc1ccc(O)cc1)NC(=O)Cc1ccccc1)C(C)C)C(=O)N[C@@H](CC(N)=O)C(=O)N[C@H](C(N)=O)[C@@H](C)O` (HELM PEPTIDE1{[O=C(Cc1ccccc1)[*:2]].Y.S.K.Y.L.D.S.R.R.A.Q.D.F.V.Q.W.L.M.N.T.[am]}$$$$V2.0) yielded a pA2 in experiment [1] of 7.37. The compound further came in with an IC50 at Glucagon receptor of 249 nM.
The compound `CSCC[C@H](NC(=O)[C@H](CC(C)C)NC(=O)[C@H](Cc1c[nH]c2ccccc12)NC(=O)[C@H](CCC(N)=O)NC(=O)[C@@H](NC(=O)[C@H](Cc1ccccc1)NC(=O)[C@H](CC(=O)O)NC(=O)[C@H](CCC(N)=O)NC(=O)[C@H](C)NC(=O)[C@H](CCCN=C(N)N)NC(=O)[C@H](CCCN=C(N)N)NC(=O)[C@H](CO)NC(=O)[C@H](CC(=O)O)NC(=O)[C@H](CC(C)C)NC(=O)[C@H](Cc1ccc2ccccc2c1)NC(=O)[C@H](CCCCN)NC(=O)[C@H](CO)NC(=O)[C@H](Cc1ccc2ccccc2c1)NC(C)=O)C(C)C)C(=O)N[C@@H](CC(N)=O)C(=O)N[C@H](C(N)=O)[C@@H](C)O` (HELM PEPTIDE1{[ac].[O=C([C@H](Cc1ccc2ccccc2c1)N[*:1])[*:2]].S.K.[O=C([C@H](Cc1ccc2ccccc2c1)N[*:1])[*:2]].L.D.S.R.R.A.Q.D.F.V.Q.W.L.M.N.T.[am]}$$$$V2.0) came in with a Max stimulation in experiment [2] of 0%. The compound also yielded a Relative binding in experiment [3] of 0.19%. Besides, in experiment [1], the pA2 is 6.87. In experiment [4], the IA entry was “Inactive up to 100 uM”.
In turn, Ac-FTSDYSKYL-NH2 registered a Max stimulation in experiment [2] of 0%. Moreover, the IA result in experiment [5] and in experiment [4] was “Inactive up to 100 uM” each time. Moreover, the Relative binding in experiment [3] was 0%.
In turn, Ac-FTSDYSKYLDSRRAQDFVQWLMNT-NH2 gave a pA2 in experiment [1] of 6.57. Moreover, the IC50 at Glucagon receptor was 31 nM.
In the case of Ac-YSKYLDSRRAQDFVQWLMNT-NH2, the pA2 in experiment [1] was determined as 7.44.
For H-DSRRAQDFVQWL-NH2, in experiment [2], the Max stimulation came to 0%. The IA entry in experiment [5] and in experiment [4] was “Inactive up to 100 uM” each time. This compound also registered a Relative binding in experiment [3] of 0%.
For H-YSKYLDSRRAQ-NH2, the Max stimulation in experiment [2] is 0%. Further, the IA entry in experiment [5] and in experiment [4] was “Inactive up to 100 uM” throughout. The same compound came in with a Relative binding in experiment [3] of 0%.
